Experimental data reported in PubChem BioAssay.
Results filed as inconclusive are left out.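 The calls were made as follows, unless noted: active = viability increase at or above a cutoff of the median across tested compounds plus 3 SD (cut at about 8.5% in these data, passing the limit was not always enough); inconclusive = some gains above the cutoff, reason not given; inactive = the rest.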

Columns and labels:
[1] = OD615 S. cerevisiae growth inhibition, permissive medium, pilot counter-assay, permissive growth control for S. cerevisiae lifespan shortening project (AID 705;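 active = growth inhibition above 25% in both replicates, a cutoff set 3 SD above the mean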); conditions: OD615, 24 h, at 10 µM, active compounds read high
In short: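 System: Engineered DeaD yeast | Buffer or medium: SC raffinose/galactose permissive medium | Doses: 10 µM single dose, 0.25% DMSO | Times: 24 h exposure, 30 °C | Measured by: OD615 turbidity read | Read-out: Yeast growth inhibition indicated by reduced 24 h OD615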

[2] = Restrictive medium S. cerevisiae growth inhibition, OD615, pilot screen of yeast lifespan reduction project, restrictive growth control (AID 706;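 active = growth inhibition above a set limit, 3 SD over mean compound inhibition, in both replicates, cut at about 43% in these data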;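 also: modified DeaD lifespan yeast strain shifted to restrictive glucose medium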); conditions: OD615, 48 h, at 10 µM, active compounds read high
In short: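 Assay system: engineered S. cerevisiae DeaD strain; Buffer or medium: CSMM-D glucose medium; Dosing: 10 µM compound, 0.25% DMSO; Times: cell pre-growth 4 h, compound exposure 48 h, 30 °C; Detection: absorbance (optical density) measured at 615 nm.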

[3] = viability gain of MRP-1-high H69AR cells under doxorubicin, pilot screen, MRP-1 activator project, CellTiter-Glo, duplicate (AID 807); conditions: H69AR viability with doxorubicin, CellTiter-Glo luminescence; at 10 µM; active compounds read high;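 also: compound pretreatment 18-22 h then 72 h combined with doxorubicin; 0% = doxorubicin alone and 100% = vehicle without doxorubicin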
[4] = growth suppression of beta-catenin knockout HCT116, pilot screen, human colon tumor cells (AID 823;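 active = cell viability at or below a set limit in both duplicate runs, the limit being the all-compound median minus 4 SD, cut at about 23% in these data, passing the limit was not always enough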;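 also: 0% = wells killed by 20 µM Hyamine and 100% = untreated DMSO cell wells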); conditions: CellTiter-Glo, 60 h, at 10 µM, active compounds read low
[5] = growth suppression of PTEN-deleted HCT116, pilot screen, cell-based, HCT116 clonal line, CellTiter-Glo (AID 824;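 active = viability at or below 27.92% in each of two runs, the all-compound median minus 4 SD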;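 also: 0% = 20 µM Hyamine control and 100% = vehicle cell control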); conditions: 60 h, at 10 µM, active compounds read low
[6] = inhibitors of the yeast RAM network, pilot screen, dse1pr::URA3 reporter, 5-FOA selection (AID 869;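 active = inhibition over a set limit, the all-compound mean plus 3 SD, in both replicate runs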;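 also: 0% = DMSO wells with no growth and 100% = 10 µM 1-NA-PP1 with full growth; RAM network block rescues cells from 5-FOA so hits raise OD615 growth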); conditions: S. cerevisiae dse1pr::URA3 5-FOA growth, OD615, 2 d; at 10 µM; active compounds read high; strain carries analog-sensitive mutant Cbk1 kinase
[7] = RAM signaling pathway blockade in yeast – S. cerevisiae, Pdr1DBD-CYC8 efflux-inhibited sensitized strain, primary screen (AID 1298;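 active = RAM network inhibition above 8.4% in each of two replicates, 3 SD over the compound average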;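 also: 0% = DMSO untreated cells without growth and 100% = 10 µM 1-NA-PP1 full growth; higher means more yeast growth rescued from 5-FOA killing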); conditions: S. cerevisiae cbk1-as DSE1-URA3 strain, 5-FOA growth OD615, 2 d; at 50 µM; active compounds read high

COCCNC(=O)Cn1cc2c(n1)CCC(C)C2 (stereo unspecified)
inactive: growth inhibition [1] -12.9% | growth inhibition [2] -0.165% | viability increase [3] 0.11% | viability [4] 104% | viability [5] 93.9% | inhibition [6] 2.06% | RAM network inhibition [7] 1.1%

O=C(c1ccccc1)c1ccc(N2CCCC2)cc1
inactive: growth inhibition [1] -1.86% | growth inhibition [2] 7.65% | viability increase [3] -2.59% | viability [4] 93% | viability [5] 96.4% | inhibition [6] 1.23% | RAM network inhibition [7] 1.03%

CC1CCCCN1CCNC(=O)c1cc2c(=O)n(C)c3ccccc3c2n1C (stereo unspecified)
inactive: growth inhibition [1] -12.9% | growth inhibition [2] -9.04% | viability increase [3] -6.71% | viability [4] 78.9% | viability [5] 72.7% | inhibition [6] 2.5% | RAM network inhibition [7] 1.31%

Cc1ccc(OCC(=O)n2nc(C)cc2C)c(Br)c1
inactive: growth inhibition [1] -17.8% | growth inhibition [2] -0.465% | viability increase [3] -2.35% | viability [4] 93.9% | viability [5] 94.3% | inhibition [6] 0.89% | RAM network inhibition [7] 0.1%

CC(CCc1ccco1)NC(=O)Cn1ncc2c(=O)oc3ccccc3c21 (stereo unspecified)
inactive: growth inhibition [1] -15.7% | growth inhibition [2] -12.5% | viability increase [3] -3.03% | viability [4] 105% | viability [5] 93.7% | inhibition [6] 1.96% | RAM network inhibition [7] 5.79%

O=C(CCC(=O)OCCCC(F)(F)C(F)(F)F)Nc1ccccc1
inactive: growth inhibition [1] -3.25% | growth inhibition [2] 3.78% | viability increase [3] 1.41% | viability [4] 100% | viability [5] 104% | inhibition [6] 0.785% | RAM network inhibition [7] 3.34%

O=C(Cn1c2c(c(-c3ccccc3)cc1=O)CCCC2)N1CCCCCC1
inactive: growth inhibition [1] -10.5% | growth inhibition [2] -10.3% | viability increase [3] -3.64% | viability [4] 48.8% | viability [5] 49% | inhibition [6] 1.49% | RAM network inhibition [7] -0.37%

Cc1ccc(-c2nnc(N3CCCCC3)c3ccccc23)cc1S(=O)(=O)N1CCN(C)CC1
inactive: growth inhibition [1] -1.95% | growth inhibition [2] -1.92% | viability increase [3] -5.28% | viability [4] 48% | viability [5] 60.2% | inhibition [6] 0.285% | RAM network inhibition [7] -2.14%

COc1ccccc1-c1c(C)nn2c(C)cc(C)nc12
inactive: growth inhibition [1] -5.75% | growth inhibition [2] -1.54% | viability increase [3] -1.88% | viability [4] 97.5% | viability [5] 97.3% | inhibition [6] 0.895% | RAM network inhibition [7] 1.79%

COc1ccc(S(=O)(=O)Cc2ccc(C(=O)NC3CCCC3)o2)cc1
inactive: growth inhibition [1] -0.76% | growth inhibition [2] -12% | viability increase [3] -1.65% | viability [4] 108% | viability [5] 96.3% | inhibition [6] 1.19% | RAM network inhibition [7] 2.65%

CCN1CCN(Cc2ccc(NC(=O)Nc3ccc(OC)cc3)cc2)CC1
inactive: growth inhibition [1] 5.68% | growth inhibition [2] 1.98% | viability increase [3] 0.19% | viability [4] 104% | viability [5] 108% | inhibition [6] 2.09% | RAM network inhibition [7] 1.09%

O=S(=O)(Nc1ccc(-c2nc3cccnc3s2)cc1)c1cccs1
inactive: growth inhibition [1] -4.44% | growth inhibition [2] -6.65% | viability increase [3] -1.73% | viability [4] 110% | viability [5] 95.6% | inhibition [6] 1.79% | RAM network inhibition [7] 3.74%

O=C(c1cc(-c2cccc(O)c2)on1)N1CCOCC1
inactive: growth inhibition [1] 1.27% | growth inhibition [2] 7.52% | viability increase [3] 0.64% | viability [4] 107% | viability [5] 98.4% | inhibition [6] 2.15% | RAM network inhibition [7] 2.22%

O=C(NC1CCCCCCC1)c1cnccn1
inactive: growth inhibition [1] 0.775% | growth inhibition [2] 10.4% | viability increase [3] -0.43% | viability [4] 103% | viability [5] 93.7% | inhibition [6] 1.72% | RAM network inhibition [7] 1.71%

CCOC(=O)c1c(NC(=O)c2ccco2)sc2c1CCCC2
inactive: growth inhibition [1] -15.7% | growth inhibition [2] -15.4% | viability increase [3] 1.84% | viability [4] 97.8% | viability [5] 101% | inhibition [6] 4.13% | RAM network inhibition [7] 1.41%

Cn1c(NC(=O)CC2CCCCC2)cc(=O)n(C)c1=O
inactive: growth inhibition [1] -14% | growth inhibition [2] -21.6% | viability increase [3] -0.04% | viability [4] 93.3% | viability [5] 87% | inhibition [6] 0.43% | RAM network inhibition [7] -0.37%

CCCc1nc(N)nc2c1C(=O)CC(C)(C)C2
inactive: growth inhibition [1] -15.1% | growth inhibition [2] 3.37% | viability increase [3] -1.08% | viability [4] 89.4% | viability [5] 87.6% | inhibition [6] 1.54% | RAM network inhibition [7] 0.27%

Cc1cc(C)nc(/N=C2\NC(=O)CC(C(=O)O)N2CCc2c[nH]c3ccccc23)n1 (stereo unspecified)
inactive: growth inhibition [1] -0.875% | growth inhibition [2] -4.41% | viability increase [3] -2.04% | viability [4] 93.3% | viability [5] 84.1% | inhibition [6] 0.67% | RAM network inhibition [7] -0.83%
